Many of the other results were omitted from the sample, so hits are more common in it than they were.
L major viab = Leishmania major promastigote growth inhibition; Leishmania major promastigotes, resazurin fluorescence viability; inhibition, % at 10 µM; 200,000 tested, 9% active; in the data active = inhibition above about 50%;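 note: promastigotes grown with compound for 44 hours at 28 °C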
XBP1 UPR activ = adaptive UPR (XBP1) activation. CHO-XBP1 luciferase reporter, IRE1-XBP1 UPR activation, luminescence; percent of tunicamycin response, DMSO as zero. activation, % at 20 µM. 330,000 tested, 0.33% active. AID 463104;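 active = versus positive control, 20 µM dose yields 30% or more activation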;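 note: 100% = tunicamycin at 10 µg/mL and 0% = DMSO only wells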
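Material: CHO-XBP1 cells stably carrying IRE1-XBP1-driven luciferase reporter | Medium: F12 with 10% serum | Compound dosing: 20 µM single concentration, DMSO 1% | Incubation: Overnight seeding at 37 °C, 6 h compound treatment at 37 °C | Detection: Steady-Glo luminescence read | Read-out basis: % activation of reporter signal versus tunicamycin and DMSO controls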
T cruzi repl = T. cruzi replication inhibition | 300,000 tested, 1.4% active | inhibition, % (test concentration not listed) | T. cruzi beta-gal in NIH3T3, luminescence, 90 h;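 active = mean inhibition across valid replicates above about 55%, limit read from the data; inconclusive = mean below that limit but half or more replicates reach it; inactive = mean below it, under half of replicates reach it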;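 note: signal also drops with host cell toxicity which is not excluded here; 0% = plate median of DMSO wells and 100% = zero luminescence signal; higher percent means less beta-gal luminescence so fewer parasites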
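assay system = mouse NIH/3T3 fibroblasts infected with β-gal-expressing T. cruzi Tulahuen C4 | input = 5,000 NIH/3T3 host cells per well | buffer or medium = DMEM plus 2% FBS | timing = 3 h host attachment, then at least 90 h co-culture | measured by = GalScreen luminescence, 60 min | evaluation = luminescence reflecting intracellular parasite burden, expressed as percent inhibition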
UPR CHOP act = apoptotic UPR (CHOP) activation; CHO-CHOP luciferase reporter, luminescence; percent of tunicamycin response over DMSO baseline; activation, % at 10 µM; 330,000 tested, 0.34% active; AID 449763;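 active = at 10 µM dose, activation of 40% or more, normalized to positive control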;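 note: 100% = tunicamycin at 10 µg/mL and 0% = DMSO alone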
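System: CHO-CHOP luciferase reporter cell line; amount: 500 cells/well; buffer or medium: F12 medium containing 10% fetal bovine serum; incubation: 6 h compound exposure at 37 °C after overnight seeding; measured by: luciferase luminescence after 10 min with Steady-Glo reagent; evaluation: % reporter activation, DMSO baseline versus tunicamycin full activation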
Dynein cargo inh = blocks dynein driven cargo transport along microtubules | z-score, hits read low | 220,000 tested, 0.47% active | 3617.4 mouse cells, GR-EGFP nuclear translocation imaging; test concentration mostly 20 µM; stimulated with dexamethasone, 1 µM; stronger effect = lower value;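 active = plate z-score of nuclear minus cytoplasmic receptor signal below a set negative limit, without overly bright fluorescence or cell loss, cut at about -3.5 in these data, passing the limit was not always enough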;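 note: z-score of nuclear minus cytoplasmic ring GR-EGFP intensity difference per well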
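medium = tetracycline-free induction medium containing charcoal-stripped FBS | also added = 1.0 µM final dexamethasone stimulus | schedule = 48 h induction, 1 h compound, 30 min dex at 37 °C | technique = fixed, Hoechst-stained cells imaged at 10x for EGFP | measure = GR-EGFP nuclear translocation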
CHOP inhibitor = inhibitors of CHOP induction in ER stress response | inhibition, % at 10 µM | 220,000 tested, 3.8% active | CHO-K1 CHOP-promoter luciferase, tunicamycin-induced, 15-18 h;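 active = compounds that reduced the stress-induced luciferase reporter signal by more than about 70% of percent inhibition, limit read from the data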;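 note: 0% = tunicamycin plus vehicle and 100% = wells without tunicamycin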
The depositor's hits bear a star; ? = inconclusive; . = no result shown.

SMILES	L major viab	XBP1 UPR activ	T cruzi repl	UPR CHOP act	Dynein cargo inh	CHOP inhibitor
COc1ccccc1C(=O)N1CCC(N2CCN(c3ccccc3)CC2)CC1	.	-1	-17	2	0.46	-4
CSc1nc(C)cc(C)c1S(=O)(=O)c1ccccc1C	18	1	7	1	1.6	50
CCOC(=O)C1=C(N)OC(CCl)=C(C#N)C1c1ccsc1 (stereo unspecified)	57*	0	-8	4	-3.4	-18
C/C(=N/OC(=O)c1ccc(C)cc1)c1cccs1	-2	-5	-12	-4	-0.3	36
O=C(C1=C[C@H](c2ccc3c(c2)OCO3)C[C@H](OCCCCO)O1)N1CCN(Cc2ccc3c(c2)OCO3)CC1	51*	1	29	0	2	-12
COc1cc(-c2cc(C(=O)Nc3c(Cl)cc(Cl)cc3Cl)c3ccccc3n2)cc(OC)c1OC	81*	-1	-5	3	-0.95	-1
CC(C)CC(=O)N1CCC(N2CCN(c3ccccc3)CC2)CC1	90*	-2	-12	-1	-0.69	19
O=C(CSc1nnc(-c2ccccc2)c(-c2ccccc2)n1)N1CCc2ccccc21	57*	-6	22	-3	-0.79	67
Cc1cc(C(=O)COc2ccc(F)cc2Br)c(C)n1C1CC1	.	2	.	5	.	.
COc1ccc2cc3c(N)nn(C(=O)c4ccc(F)cc4)c3nc2c1	.	-1	3	0	-0.53	67
CCc1ccc2nc(N(CCN(C)C)C(=O)c3ccc4ncsc4c3)sc2c1	.	0	64*	3	.	.
CC/C(=C/c1sc2ccccc2[n+]1CC)SC	91*	-2	15	2	1.7	8
COCCOC(=O)c1c(NC(=O)COC(=O)Cc2cccc(OC)c2)sc(C(N)=O)c1C	.	0	3	1	.	.
O=C(Nc1ccccc1)c1cccc(S(=O)(=O)NCc2ccco2)c1	-1	-1	1	1	0.091	7
Cc1ccc(C)c2[nH]c(=O)c(CN(CCN3CCCC3)C(=O)Nc3cccc(Cl)c3)cc12	100*	-3	8	-1	-2.3	.
Cc1cccc(NC(=S)N2CCCCCC2)c1	37	0	-9	-1	-0.06	1
N#Cc1ccccc1OCCOCCNC1CCCC1	82*	2	5	-4	-0.27	1
Cc1cc(C)cc(NS(=O)(=O)c2c(C)[nH]c(=O)[nH]c2=O)c1	.	-5	-12	0	.	.
CCOC(=O)c1c(C)nc2sc(C(=O)Nc3ccc(C(C)=O)cc3)c(N)c2c1-c1ccc(OC)cc1	95*	-2	34	-1	0.18	53
CC(C)CNS(=O)(=O)c1ccc(CCC(=O)NCCc2ccccc2)cc1	.	-4	9	2	.	.
O=C(Cn1ncc(Cl)c(Cl)c1=O)Nc1ccc2c(c1)OCO2	.	-2	.	39	.	.
CN1C(=O)/C(=C\C(=O)c2cccs2)c2ccccc21	100*	-2	-26	3	-1.1	-24
COc1ccc(C)cc1NC(=O)C1CCN(C(=O)c2ccc(C(C)(C)C)cc2)CC1	.	1	9	1	.	.
Cc1cc(C)c(C(=O)Nc2ccc(Br)c(C(F)(F)F)c2)c(C)c1	98*	1	23	1	-0.4	59
Cc1nnc(NC(=O)c2cccc(F)c2)s1	-2	4	-2	2	-0.84	8
SMILES	L major viab	XBP1 UPR activ	T cruzi repl	UPR CHOP act	Dynein cargo inh	CHOP inhibitor
COc1ccccc1NC(=O)COC(=O)c1cc2ccccc2cc1O	.	-1	.	1	.	.
C=CCc1c(C)[nH]c2c(OC)cccc2c1=S	76*	0	16	-1	-0.55	-9
COc1ccc(C(=O)N/C(=C/c2cccs2)c2nc3ccccc3[nH]2)cc1OC	-5	-2	-7	0	-0.58	-8
Cn1c(NC(=O)C[n+]2cc(-c3ccc(Cl)c(Cl)c3)n3c2CCC3)cc(=O)n(C)c1=O	88*	-1	14	-2	-0.65	3
Cn1cnnc1SCC(=O)c1c[nH]c2ccccc12	-7	3	-15	1	0.12	-135
O=C(CN1CCC(C(O)(c2ccccc2)c2ccccc2)CC1)Nc1ccccc1	25	-1	17	-1	0.24	-5
CC(NS(=O)(=O)c1ccc(CCC(=O)N2CCN(C)CC2)cc1)c1ccccc1 (stereo unspecified)	43	-1	72*	1	-1	26
Cc1ccc2nc(CSc3nnc4ccccn34)cc(=O)n2c1	-5	-3	-1	1	1.6	25
N#Cc1ccc(-c2cccnc2)nc1SCC(=O)Nc1sc2c(c1C#N)CCC2	-1	10	-4	0	0.18	56
CCN(CC(=O)NCc1cccs1)CC(=O)Nc1cccc(S(N)(=O)=O)c1	.	-3	.	1	.	.
O=C(Nc1ccccc1)Nc1ccc(Br)cc1F	1	4	-24	5	0.36	57
CSc1nc(N2CCOCC2)c2ccccc2n1	51*	0	16	-1	-0.11	-17
Cc1ccc(C)c(N2CCN(S(=O)(=O)c3cccc4cccnc34)CC2)c1	66*	-2	-2	0	3.6	8
COc1cc(S(=O)(=O)Nc2cccc(C)c2)ccc1N=Cc1c(C)[nH]n(-c2ccccc2)c1=O	57*	6	-10	5	0.28	48
C=CCc1cc(Cl)ccc1OCCN(C)C	96*	-1	57*	0	-0.79	-1
CCOC(=O)/C(C#N)=C/c1ccc(OCC(=O)Nc2ccc(C)c(C)c2)c(OC)c1	52*	-2	-10	5	-0.23	40
CC(C)(C)c1cc(C(F)(F)F)nc(SCCCNC(=O)c2ccco2)n1	14	-3	15	-1	0.074	86*
CCCn1nnnc1SCC(=O)c1ccc2c(c1)OCCO2	2	-3	-17	2	-0.14	85*
CC(C)(C)c1ccc(/C=N/NC(=S)NCc2ccccc2)cc1	8	2	48	1	3	65

Screening data deposited in PubChem BioAssay by several laboratories.
